What is called Kd is the free concentration of one partner at which half of the binding sites on the other are occupied at equilibrium, for simple one-to-one binding.

In test [1] the target is PGRP5. Briefly: SPR on a Biacore T200. The note with it: read-out: Kd (μM), values without parentheses. In kind it is binding. The method in brief:
(§1)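 Association and dissociation were run on a Biacore T200 with amine-coupled protein. DAP- or Lys-muramyl pentapeptide, stored at −20 °C, was flowed in HBS-EP (10 mM HEPES, 150 mM NaCl, 3 mM EDTA, 0.005% polysorbate 20) at 30 μl/min and 25 °C. Multi-concentration curves were globally fitted to 1:1 and two-state models, and Kd came from the fit with lower χ2.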
Background: Surface plasmon resonance follows binding to a sensor surface in real time, without labels.

The target in test [2] is PGRP3s. Description: SPR on a Biacore T100. In kind it is binding. The note with it: read-out: Kd (μM), values in parentheses. The procedure, abridged: (§2)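 On a Biacore T100, protein was amine-coupled and DAP- or Lys-muramyl pentapeptide, freshly prepared, was flowed in HBS-EP (10 mM HEPES, 150 mM NaCl, 3 mM EDTA, 0.005% polysorbate 20) at 30 μl/min and 25 °C. Curves at several analyte concentrations were globally fitted to 1:1 and two-state models, and the fit with lower χ2 gave Kd.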

In test [3] the target is PGRP3s. Briefly: SPR on a Biacore T200. It counts as binding. The note with it: read-out: Kd (μM), values without parentheses. The method in brief:
as §1

Test [4] has as its target PGRP3f. Briefly: SPR on a Biacore T200. In kind it is binding. The note with it: read-out: Kd (μM), values without parentheses. The method in brief: as §1
Test [5] addresses PGRP4. Description: SPR on a Biacore T200. It counts as binding. The note with it: read-out: Kd (μM), values without parentheses. The procedure, abridged: as §1
The target in test [6] is T1, PGRP2 (Manduca sexta, UniProt D1KRK9).
T1 sequence (D1KRK9 19-196): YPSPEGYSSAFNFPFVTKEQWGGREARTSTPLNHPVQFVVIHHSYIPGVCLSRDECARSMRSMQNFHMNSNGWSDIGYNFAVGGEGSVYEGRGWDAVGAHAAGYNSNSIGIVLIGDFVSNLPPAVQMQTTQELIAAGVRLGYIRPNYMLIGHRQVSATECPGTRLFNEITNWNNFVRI
Description: SPR on a Biacore T100. It counts as binding. The note with it: read-out: Kd (μM), values in parentheses. The procedure, abridged:
as §2

The target in test [7] is PGRP13f. Briefly: SPR on a Biacore T200. It counts as binding. The note with it: read-out: Kd (μM), values without parentheses. The method in brief:
as §1

Test [8] addresses T2, PGRP1 (Manduca sexta, UniProt Q86RS6).
T2 sequence (Q86RS6 20-191): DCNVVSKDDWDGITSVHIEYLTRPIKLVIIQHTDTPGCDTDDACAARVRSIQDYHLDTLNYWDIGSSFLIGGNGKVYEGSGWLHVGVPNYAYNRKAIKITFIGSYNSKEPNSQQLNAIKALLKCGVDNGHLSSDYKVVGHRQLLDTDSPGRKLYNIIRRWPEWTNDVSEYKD
Description: SPR on a Biacore T200. It counts as binding. The note with it: read-out: Kd (μM), values without parentheses. The method in brief: as §1

Test [9] addresses T2, PGRP1. Briefly: SPR on a Biacore T100. It counts as binding. The note with it: read-out: Kd (μM), values in parentheses; cited from earlier work.
Test [10] has as its target PGRP12e. Briefly: SPR on a Biacore T200. In kind it is binding. The note with it: read-out: Kd (μM), values without parentheses. The procedure, abridged: as §1
For test [11], the system named is proPO activation in cell-free hemolymph from naïve larvae. Description: Elicitor-independent proPO activation in plasma from naïve larvae. In kind it is biochemical, Manduca sexta. The note with it: at 40 ng/μl protein, 60 min, room temperature, no bacterial elicitor. The procedure, abridged: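 Naïve larval plasma (day 2, 5th instar; hemocytes removed by 5000 × g, 5 min; stored −80 °C, used within a month) was diluted ten-fold in 20 mM Tris-HCl pH 8.0, 1 mM CaCl2, 0.001% Tween-20. Plasma (5 μl) was mixed with 0–1000 ng protein (final 25 μl) and incubated 60 min. BSA served as negative control. PO was read with dopamine at A470 in kinetic mode; mean ± SD, n = 3.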

“Lys-muramyl pentapeptide (Lys-type peptidoglycan monomer) [Lys-MPP]”: the Kd in test [1] is 37.8 µM; in test [2], 64 µM; in test [3] it was 23.8 µM; in test [4], 29.2 µM; in [5], 79.8 µM; in [6], above 100 µM. The dissociation constant Kd in [7] is 8.77 µM; in test [8] it was 38 µM; in [9], 45.6 µM.
Take “DAP-muramyl pentapeptide (meso-diaminopimelic acid-type peptidoglycan monomer) [DAP-MPP]”: the dissociation constant Kd in [1] is 2.01 µM; in [2] it was 0.42 µM; in test [3], 1.75 µM; in test [4] it was 4.7 µM; in test [5], 4.06 µM; in test [6], 0.49 µM. Also, the equilibrium dissociation constant (Kd) was 2.64 µM in test [10], 1.8 µM in test [7], 2.01 µM in [8] and 0.57 µM in [9].
In test [11], bovine serum albumin [BSA] came in with a PO activity of 0.1 U.

The values above are taken from article PMC11528686 (Insect biochemistry and molecular biology, 2022).
